Experimental data reported in the EternaBench riboswitch data.

Test system: MS2 coat protein
Assay: apparent Kd, MS2 coat protein; higher = weaker binding; RNA-MaP array; theophylline 2 mM where present
Summary of the method: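 The apparent Kd comes from binding curves fitted cluster by cluster, filtered, and summarised as a median. Those curves followed SNAP-549-labelled MS2 coat protein from 0.7 or 1.5 nM, doubling to 3 µM, on Illumina sequencing-chip clusters where stalled E. coli RNA polymerase had transcribed the designs, without and then with constant ligand. The buffer was 100 mM Tris-HCl pH 7.5, 80 mM KCl, 4 mM MgCl2, BSA, DTT, yeast tRNA and Tween-20, and green signal was normalised to red-channel RNA signal and control-cluster median Fmax.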

[1] = designed as: ON switch for theophylline, no ligand
[2] = ligand present: theophylline, designed as: ON switch for theophylline
[3] = designed as: OFF switch for theophylline, no ligand
[4] = ligand present: theophylline, designed as: OFF switch for theophylline

Sequence	apparent Kd [1] [µM]	apparent Kd [2] [µM]	apparent Kd [3] [µM]	apparent Kd [4] [µM]
ACGACGCAUAGUGAUACCAGUAGAACAUGAGGAUCACCCAUGUCUGUGACGCACAAAUUCUGCCCUUGGCAGCACUAUGCGUCAG	0.0114	0.0333	–	–
ACGAUACGACAUGAGGAUCACCCAUGUGAUACCAGCCUGGAAACAGGCCCUUGGCAGCACAAAUACUCCAGAAACGUAUCGAAAA	–	–	0.204	0.469
ACGAUAGGACAUGAGGAUCACCCAUGUGAUACCAGCCUGGAAACAGGCCCUUGGCAGCACAAAUACUCCAGAAACCUAUCGAAUA	–	–	0.281	0.226
ACUAGUUGUGCAGAUACCAGACAUGAGGAUCACCCAUGUUUGGGAUGUUCGCAUCUUCCUGUCCCUUGGCAGCUGUACAUCUAGA	–	–	0.0825	0.0446
ACUAGUUGUGCAGAUACCAGACAUGAGGAUCACCCAUGUUUGGGUUGUUCGCAACUUCCUGUCCCUUGGCAGCUGUACAUCUAGA	–	–	0.0249	0.138
ACUUCAUGAGGUGAUACCAGCCAAUGACAUGAGGACAUGAGGAUCACCCAUGUUUAUGUAGGCCCUUGGCAGCAUUGUAACAUGA	0.0594	0.0523	–	–
AGAAUACAUGUUUUAAUACGGUUUACUGAUACCAGUGUAUCUAUUCACCCUUGGCAGCAGAGACAUGAGGAUCACCCAUGUAUUA	–	–	0.0388	0.0552
AGACAUGAGGAUCACCCAUGUAGCACGGAUACCAGAUCCAGAUUUAUCCCUUGGCAGCUGUGGUACAGCGUUGCAACGCUCCUAG	–	–	0.0187	0.0294
AGACAUGAGGAUCACCCAUGUAGCAUGGAUACCAGAUGUAGAUUUGUCCCUUGGCAGCUGUGGUAAAGUGAUGCAUUGCUCCUAG	–	–	0.0452	0.0452
AGACAUGAGGAUCACCCAUGUAGUAUGGAUACCAGAUCCAGAUUUAUCCCUUGGCAGCUGUGGUACAGCGAUGGAUUGCUCCUAG	–	–	0.038	0.0398
AGAUGCCACUGUGGAUAGCACGAUGCCGAUACCAGCUAGGAAACUAGCCCUUGGCAGCGGUACAUGAGGAUCACCCAUGUAUCCU	–	–	–	0.075
AUAAGUAAUGUCUCGUGUAUUAUUACAGAUACCAGACUAUCCUAUGUCCCUUGGCAGCUGGAUUACAUGAGGAUCACCCAUGUUG	–	–	0.0232	0.0275
AUAAGUAUGUUUUCGUGUUUUAUUACAGAUACCAGACUAUACGUUGUCCCUUGGCAGCUGGAUUACAUGAGGAUCACCCAUGUUG	–	–	0.0231	0.053
AUAGUCUAGAGUGAUACCAGACAACAUGAGGAUCACCCAUGUAGCAUAUGGUUAUCAUGAGUCCCUUGGCAGCACGCAUGUAUAG	–	–	0.0123	0.0558
AUAUGAUCAUGGGAUACCAGAAAUGGUAUUCCUUUAUUUCUUACAUGAGGAUCACCCAUGUUCCCUUGGCAGCUUAUGAUCAUAU	–	–	0.075	0.282
AUAUGAUCAUGUGAUACCAGAAAUGGUAGUCUUCACUGGAUUACAUGAGGAUCACCCAUGUUCCCUUGGCAGCAUAUGAUCAUAU	–	–	0.0436	0.259
AUCGUACCUAAUGAUACCAGCAAGUGAUCAUAACAUGAGGAUCACCCAUGUAAUCAGUGAUGCCCUUGGCAGCAUAAUCGUUACA	0.163	0.127	–	–
AUGUCAUUGGUGUAGCUGUGAAAUGGCGAUACCAGCGUGGAAACACGCCCUUGGCAGCGCCAAAACAUGAGGAUCACCCAUGUUA	–	–	0.0876	0.272
AUGUCGUUGAAUAUAGCGGCUUGGUGUGAUACCAGAAUGAUCAAAUUCCCUUGGCAGCAUUACAUGAGGAUCACCCAUGUUUAGG	0.0237	0.0229	–	–
AUUUACAUGGUCAUAUAUAUAUCGUCAGAUACCAGACGAGAUAUUGUCCCUUGGCAGCUGUUACAUGAGGAUCACCCAUGUAAUU	–	–	0.0858	0.0837
AUUUAUAGUUGUGAUACCAGACUUACAUGAGGAUCACCCAUGUUACUUAAAUGUUUUGAUGUCCCUUGGCAGCACUGUUUUUUUA	–	–	0.0166	–
AUUUAUUGUCGUGAUACCAGACAUACAUGAGGAUCACCCAUGUUAAGUAACAUUUUUUAGGUCCCUUGGCAGCACUUUUUAAUUA	0.0261	0.0158	–	–
AUUUUUCUAUCAGAUACCAGACAACUCCAAACAUGAGGAUCACCCAUGUAUUGGGUGUUCGUCCCUUGGCAGCUGUUAAUGUUAA	0.0169	0.00941	–	–
CAUACUUGAUCCUAUGAGCCUAUUUGUGAUACCAGCAUCUAAAUUUGCCCUUGGCAGCACUAACAUGAGGAUCACCCAUGUUAUA	–	–	0.0349	0.0718
CCACACAUGAGGAUCACCCAUGUAAUUGAUACCAGAUUUAAAUGAGUCCCUUGGCAGCAGUGAGCUAGAGUUGUCGUAUAUAUGG	0.017	0.0189	–	–
CGAAUACCAAUUGAUACCAGCAUGUUAACAUGAGGAUCACCCAUGUUAAGGAUAACAUAAUGCCCUUGGCAGCAACGUAAAUUCG	0.0229	0.0135	–	–
CGAUCUUUCGAAAGAAGGAUCGAUUCUGAUACCAGAGACGAAAGUCUCCCUUGGCAGCAGUGCCAACAUGAGGAUCACCCAUGUA	0.0224	0.0213	–	–
